A value given as a limit tells only on which side of the number the result lay.

Experimental findings from ChEMBL document CHEMBL4311966, “Sulfide, sulfoxide and sulfone bridged acyclic nucleoside phosphonates as inhibitors of the Plasmodium falciparum and human 6-oxopurine phosphoribosyltransferases: Synthesis and evaluation” (Eur J Med Chem, 2019) are described below.

The nature of data set [1]: Inhibition of Plasmodium falciparum HGPRT using xanthine as substrate by Hanes-plot based method. The method in brief:
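Ki was determined for PfHGXPRT using xanthine as the substrate, under the conditions used for human HGPRT. The reaction was followed spectrophotometrically at 255 nm, with Δε 4670 M⁻¹ cm⁻¹. Km for xanthine was 189 ± 18 μM.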

Data set [2] deals with T1, Hypoxanthine-guanine phosphoribosyltransferase (Homo sapiens, UniProt P00492).
T1 sequence (P00492 whole entry): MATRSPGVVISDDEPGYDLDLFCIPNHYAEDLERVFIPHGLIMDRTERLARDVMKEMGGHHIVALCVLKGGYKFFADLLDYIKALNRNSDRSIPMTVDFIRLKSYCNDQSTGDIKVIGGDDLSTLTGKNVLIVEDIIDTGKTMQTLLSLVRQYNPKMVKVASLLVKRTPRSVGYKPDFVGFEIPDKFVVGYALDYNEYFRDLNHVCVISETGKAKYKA
Put plainly: Inhibition of human HGPRT using Prib-PP as substrate by Hanes-plot based method.

The nature of data set [3]: Selectivity index, ratio of Ki for human HGPRT to Ki for Plasmodium falciparum HGPRT.
The subject of data set [4] is Plasmodium falciparum. Briefly: Antimalarial activity against Plasmodium falciparum D6 in erythrocytes assessed as reduction in 3H-hypoxanthine uptake incubated for 96 hrs and 3H-hypoxanthine added after 48 hrs of compound addition.
Data set [5] deals with Plasmodium falciparum. Put plainly: Antimalarial activity against chloroquine-resistant Plasmodium falciparum W2 in erythrocytes assessed as reduction in 3H-hypoxanthine uptake incubated for 96 hrs and 3H-hypoxanthine added after 48 hrs of compound addition.
Data set [6] in a line: Cytotoxicity against human HepG2 cells assessed as cell viability at 10 uM. Type of data set: cell-based. The note with it: read-out: Activity. The method in brief:
(§1)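 Percent viability of human HepG2 (hepatocellular carcinoma) and CCRF-CEM (T-cell leukemia) cells after exposure to a single fixed prodrug concentration of 10 μM, expressed relative to untreated control cells.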

Data set [7] in a line: Cytotoxicity against human CCRF-CEM cells assessed as cell viability at 10 uM. Type of data set: cell-based. The note with it: read-out: Activity. An outline of the steps: as §1

On to `Nc1nc2c(ncn2CC[S+]([O-])CCP(=O)(O)O)c(=O)[nH]1` (configuration not stated), for which the values for the Ki in data set [1] and in data set [2] were 300 nM and 0.2 µM, respectively. Moreover, the Ratio Ki in data set [3] amounted to 0.7.

Take `O=c1[nH]cnc2c1ncn2CCC[S+]([O-])CP(=O)(O)O` (configuration not stated): the inhibitory constant (Ki) in data set [1] turned out to be 4000 nM; in data set [2], 11 µM. In data set [3], the Ratio Ki is 2.8.

As to `O=c1[nH]cnc2c1ncn2CC[S+]([O-])CCP(=O)(O)O` (configuration not stated), the inhibition constant Ki in data set [1] was 1000 nM; in data set [2], 4 µM. Further, the Ratio Ki in data set [3] worked out at 4.

For the compound `CC(C)OC(=O)[C@H](Cc1ccccc1)NP(=O)(CCSCCn1cnc2c(=O)[nH]c(N)nc21)N[C@@H](Cc1ccccc1)C(=O)OC(C)C`, the IC50 is 5.4 µM with Plasmodium falciparum [4] and 4.4 µM in the data set on Plasmodium falciparum [5]. Besides, the viability at 10 µM was 83% in data set [6] and 106% in data set [7].

For `Nc1nc2c(ncn2CCCSCP(=O)(O)O)c(=O)[nH]1`, the Ki in data set [1] worked out at 1100 nM; in data set [2], 1.4 µM. For the same compound, the Ratio Ki in data set [3] amounted to 1.3.

For `O=c1[nH]cnc2c1ncn2CCCSCP(=O)(O)O`, the results for the Ki in data set [1] and in data set [2] were 3000 nM and more than 80 µM, respectively. Further, the Ratio Ki in data set [3] was more than 26.

With `Nc1nc2c(ncn2CCC[S+]([O-])CP(=O)(O)O)c(=O)[nH]1` (configuration not stated), the inhibitory constant (Ki) was found to be 200 nM in data set [1] and 3 µM in data set [2]. In addition, in data set [3], the Ratio Ki amounted to 15.

With `Nc1nc2c(ncn2CCSCCP(=O)(O)O)c(=O)[nH]1`, the results for the inhibition constant (Ki) in data set [1] and in data set [2] were 100 nM and 0.4 µM, respectively. In addition, the Ratio Ki in data set [3] is 4.

Take `O=c1[nH]cnc2c1ncn2CCCS(=O)(=O)CP(=O)(O)O`: the inhibition constant Ki in data set [1] was found to be 4500 nM; in data set [2], 46 µM. The Ratio Ki in data set [3] turned out to be 10.

On to `CC(C)OC(=O)[C@H](Cc1ccccc1)NP(=O)(CCSCCn1cnc2c(=O)[nH]cnc21)N[C@@H](Cc1ccccc1)C(=O)OC(C)C`, for which the IC50 in the data set on Plasmodium falciparum [4] came to 4.4 µM; with Plasmodium falciparum [5] it was 5.4 µM. For the same compound, the viability at 10 µM in data set [6] was 90%; in data set [7] it was 100%.

As to `CC(C)OC(=O)[C@H](Cc1ccccc1)NP(=O)(CSCCCn1cnc2c(=O)[nH]c(N)nc21)N[C@@H](Cc1ccccc1)C(=O)OC(C)C`, the IC50 worked out at 4 µM in the data set with Plasmodium falciparum [4] and 5.2 µM in the data set on Plasmodium falciparum [5]. In addition, the viability at 10 µM came out at 95% in data set [6] and 98% in data set [7].

`O=c1[nH]cnc2c1ncn2CCSCCP(=O)(O)O`: the Ki is 200 nM in data set [1] and 5 µM in data set [2]. In addition, the Ratio Ki in data set [3] was determined as 25.

For the compound `O=c1[nH]cnc2c1ncn2CCS(=O)(=O)CCP(=O)(O)O`, the inhibitory constant (Ki) in data set [1] was 4000 nM; in data set [2], more than 90 µM. Moreover, in data set [3], the Ratio Ki was more than 22.
